Experiments:
NIH3T3 = test: Inhibition of serum stimulated NIH3T3 cell proliferation; type: functional, cell-based; settings: Mus musculus
Method in brief: (§1)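 Cells were kept in DMEM with 10% FBS, grown to 70% confluence, PBS-washed and serum-starved for 24 h. They were then exposed to drug plus serum for 72 h, with DMSO at most 0.2%. Growth was measured by SRB staining after TCA fixation, OD 492 nm. IC50s are means from three experiments.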

[1] = Inhibition of serum stimulated HER-14 (EGF-receptor expressing) cell proliferation; type: functional; method in brief: as §1
[2] = Half-life period in RPMI; Not active; type: ADME
Method in brief: (§2)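 Compound dissolved in a minimal amount of DMSO and diluted into RPMI-1640 with 10% FBS. Absorbance was monitored spectrophotometrically in a UV cell held at 37 °C. Half-life came from a one-phase exponential decay curve fit. Each value is from a single experiment.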

[3] = Inhibition of serum stimulated NIH3T3/neu (ErbB2/neu expressing) cell proliferation; type: functional; method in brief: as §1
[4] = Half-life period in phosphate buffered saline (PBS); Not active; type: ADME; settings: buffer
[5] = Half-life period in RPMI; type: ADME; settings: RPMI medium; method in brief: as §2
[6] = Half-life period in phosphate buffered saline (PBS); type: ADME
[7] = target: Epidermal growth factor receptor (Homo sapiens) (UniProt P00533); test: Inhibition of epidermal growth factor receptor tyrosine kinase (EGFR TK)
Epidermal growth factor receptor (Homo sapiens), sequence (P00533 whole entry, looked up): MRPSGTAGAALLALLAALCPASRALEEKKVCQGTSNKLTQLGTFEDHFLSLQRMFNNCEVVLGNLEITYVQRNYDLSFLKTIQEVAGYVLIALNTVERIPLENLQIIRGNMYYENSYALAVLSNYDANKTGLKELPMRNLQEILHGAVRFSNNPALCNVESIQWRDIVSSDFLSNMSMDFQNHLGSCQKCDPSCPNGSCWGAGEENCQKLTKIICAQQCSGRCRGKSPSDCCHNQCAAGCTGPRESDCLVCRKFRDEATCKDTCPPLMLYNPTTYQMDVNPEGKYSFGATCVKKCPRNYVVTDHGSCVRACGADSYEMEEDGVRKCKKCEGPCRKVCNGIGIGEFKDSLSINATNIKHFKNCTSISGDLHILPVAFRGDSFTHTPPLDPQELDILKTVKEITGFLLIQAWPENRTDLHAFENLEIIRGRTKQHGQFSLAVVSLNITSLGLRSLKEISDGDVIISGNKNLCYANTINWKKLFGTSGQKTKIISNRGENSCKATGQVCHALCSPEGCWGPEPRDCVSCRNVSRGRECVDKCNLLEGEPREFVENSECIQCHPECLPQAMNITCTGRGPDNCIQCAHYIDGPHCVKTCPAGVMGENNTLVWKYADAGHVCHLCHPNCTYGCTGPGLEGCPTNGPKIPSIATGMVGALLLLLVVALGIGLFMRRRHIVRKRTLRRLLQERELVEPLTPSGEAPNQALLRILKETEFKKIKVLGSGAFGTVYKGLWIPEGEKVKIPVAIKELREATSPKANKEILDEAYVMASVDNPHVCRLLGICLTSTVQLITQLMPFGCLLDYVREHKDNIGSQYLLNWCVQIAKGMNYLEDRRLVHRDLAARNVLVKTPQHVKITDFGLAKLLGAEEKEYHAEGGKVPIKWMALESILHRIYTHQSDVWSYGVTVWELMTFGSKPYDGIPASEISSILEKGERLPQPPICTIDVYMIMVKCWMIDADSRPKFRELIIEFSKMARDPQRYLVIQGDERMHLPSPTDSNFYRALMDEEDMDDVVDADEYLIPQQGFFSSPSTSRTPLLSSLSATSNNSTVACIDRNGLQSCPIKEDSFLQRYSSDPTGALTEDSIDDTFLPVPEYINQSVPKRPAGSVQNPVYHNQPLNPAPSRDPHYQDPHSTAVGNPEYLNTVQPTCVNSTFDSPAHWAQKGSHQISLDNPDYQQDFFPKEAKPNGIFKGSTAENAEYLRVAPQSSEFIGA

Row | Compound | half-life [5] | half-life [6] | IC50 [7] | IC50 (NIH3T3) | IC50 [1] | NA [2] | IC50 [3] | NA [4]
1 | Nc1ccc2ncnc(Nc3cccc(Br)c3)c2c1 |  |  |  | 14.5 µM | 10.4 µM | Not Active | 0.42 µM | Not Active
2 | C/N=N/Nc1ccc2ncnc(Nc3cccc(Br)c3)c2c1 | 0.633 h | 1.13 h |  | 150 µM | 8.8 µM |  | 0.09 µM | 
3 | COc1cc2ncnc(Nc3cccc(Cl)c3)c2cc1OC.Cn1nnc2c(C(O)O)ncn2c1=O |  |  |  | 39.4 µM | 6.2 µM |  | 1.1 µM | 
4 | COc1cc2ncnc(Nc3cccc(Cl)c3)c2cc1OC [TYRPHOSTIN AG-1478] |  |  |  | 28.6 µM | 9.8 µM |  | 4 µM | 

Second part, led by results:

Row | half-life [5] | half-life [6] | IC50 [7] | Compound | IC50 (NIH3T3) | IC50 [1] | NA [2] | IC50 [3] | NA [4]
5 | 0.583 h | 1.15 h |  | C/N=N/Nc1ccc2ncnc(Nc3cccc(C)c3)c2c1 | 125 µM | 28.9 µM |  | 16.5 µM | 
6 | 0.667 h | 1.17 h |  | CN(CO)/N=N/c1ccc2ncnc(Nc3cccc(Br)c3)c2c1 | 12.8 µM | 2.1 µM |  | 0.09 µM | 
7 | 0.7 h | 1.4 h | 0.13 µM | CC(=O)OCN(C)/N=N/c1ccc2ncnc(Nc3cccc(Br)c3)c2c1 | 15.4 µM | 3.4 µM |  | 0.21 µM | 
8 | > 3.33 h | > 3.33 h | 0.578 µM | CC(=O)N(C)/N=N/c1ccc2ncnc(Nc3cccc(C)c3)c2c1 | 200 µM | 149 µM |  | 60.6 µM | 

— ChEMBL document CHEMBL1145931, “Synthesis of a prodrug designed to release multiple inhibitors of the epidermal growth factor receptor tyrosine kinase and an alkylating agent: a novel tumor targeting concept” (J Med Chem, 2003)
